Experimental data as given in ChEMBL document CHEMBL4017507 (J Med Chem, 2017).

Columns and labels:
HEL = assay: Cytotoxicity against human HEL cells assessed as cell growth inhibition by cell counting method; type: cell-based
Human betaherpesvirus 5 [1] = assay: Antiviral activity against human cytomegalovirus AD-169 infected in human HEL cells assessed as inhibition of virus-induced cytopathic effect; type: functional, cell-based; details: Human betaherpesvirus 5, AD-169, HEL
How it was run: (§1)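 Confluent HEL fibroblast monolayers were inoculated in 96-well plates with 100 CCID50 of virus in the presence of serially varied compound concentrations. Cytopathicity was scored once untreated infected controls reached full CPE.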

[2] = test system: Human immunodeficiency virus 1; assay: Antiviral activity against HIV1 X4LAI.04 infected in human MT4 cells assessed as decrease in viral replication by p24gag-based luminex assay; type: functional, cell-based; details: Human immunodeficiency virus 1, X4LAI.04, MT4
How it was run: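 10^6 MT-4 cells were infected with HIV-1 X4LAI.04 (7 ng p24) for 2 h at 37 °C, then washed with PBS and resuspended. Compounds were added and cultures were kept 3 days at 37 °C. Supernatant p24 was measured by bead-based Luminex. Inhibition was calculated as (1 − p24 treated/p24 untreated) × 100, and EC50 was derived from it.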

MT4 = assay: Cytotoxicity against human MT4 cells assessed as reduction in cell viability by cell counting method; type: cell-based
How it was run: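 MT-4 cultures, untreated or treated, were assessed with an automated cell counter using propidium iodide staining to enumerate total and dead cells.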

CCRF-CEM = assay: Cytostatic activity human CEM cells assessed as reduction in cell viability after 72 hrs by cell counting method; type: cell-based; details: ccrf-cem, 72 h
How it was run: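 (5–7.5) × 10^? CEM cells per well were grown with compound for 72 h at 37 °C under humidified CO2. Cells were counted in a Coulter counter.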

Human alphaherpesvirus 1 [3] = assay: Antiviral activity against Herpes simplex virus 1 KOS infected in human HEL cells assessed as inhibition of virus-induced cytopathic effect; type: functional, cell-based; details: Human alphaherpesvirus 1, KOS; how it was run: as §1
Human alphaherpesvirus 2 = assay: Antiviral activity against Herpes simplex virus 2 G infected in human HEL cells assessed as inhibition of virus-induced cytopathic effect; type: functional, cell-based; details: Human alphaherpesvirus 2, strain G; how it was run: as §1
Human alphaherpesvirus 1 [4] = assay: Antiviral activity against ACV-resistant thymidine kinase deficient Herpes simplex virus 1 KOS infected in human HEL cells assessed as inhibition of virus-induced cytopathic effect; type: functional, cell-based; details: Human alphaherpesvirus 1, KOS; how it was run: as §1
[5] = Cytotoxicity against human HEL cells assessed as alteration to cell morphology by microscopic analysis; type: cell-based
How it was run: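 Minimal cytotoxic concentration is the compound concentration giving a microscopically visible alteration of HEL cell morphology, scored in the antiviral assay cultures.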

Human betaherpesvirus 5 [6] = assay: Antiviral activity against human cytomegalovirus Davis infected in human HEL cells assessed as inhibition of virus-induced cytopathic effect; type: functional, cell-based; details: Human betaherpesvirus 5, Davis; how it was run: as §1
Human alphaherpesvirus 3 [7] = assay: Antiviral activity against Varicella-Zoster virus OKA infected in human HEL cells assessed as inhibition of virus-induced cytopathic effect; type: functional, cell-based; details: Human alphaherpesvirus 3, strain Oka vaccine
How it was run: (§2)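 Confluent HEL fibroblast cultures were inoculated with 20 PFU of VZV in the presence of varying compound concentrations. Plaque formation was recorded once untreated infected controls reached completion.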

Human alphaherpesvirus 3 [8] = assay: Antiviral activity against thymidine kinase deficient Varicella-Zoster virus 07-1 infected in human HEL cells assessed as inhibition of virus-induced cytopathic effect; type: functional, cell-based; details: Human alphaherpesvirus 3, 07-1, HEL; how it was run: as §2

Compound | CC50 (HEL) | EC50 (Human betaherpesvirus 5 [1]) | EC50 [2] | IC50 (MT4) | CC50 (CCRF-CEM) | EC50 (Human alphaherpesvirus 1 [3]) | EC50 (Human alphaherpesvirus 2) | EC50 (Human alphaherpesvirus 1 [4]) | MCC [5] | EC50 (Human betaherpesvirus 5 [6]) | EC50 (Human alphaherpesvirus 3 [7]) | EC50 (Human alphaherpesvirus 3 [8])
Nc1nc2c(ncn2COCCO)c(=O)[nH]1 [ACYCLOVIR] | 787 µM | – | – | – | – | – | – | – | – | – | – | –
C[C@H](NP(=O)(OCC(CCn1cnc2c(Cl)nc(N)nc21)COP(=O)(N[C@@H](C)C(=O)OCc1ccccc1)Oc1ccccc1)Oc1ccccc1)C(=O)OCc1ccccc1 (some centres not stated) | 4 µM | > 100 µM | 7 µM | 20 µM | 14 µM | > 100 µM | > 100 µM | > 100 µM | > 100 µM | > 100 µM | 44 µM | 44.1 µM
CCC(C)(C)COC(=O)[C@H](C)NP(=O)(OCC(CCn1cnc2c(OC)nc(N)nc21)COP(=O)(N[C@@H](C)C(=O)OCC(C)(C)CC)Oc1cccc2ccccc12)Oc1cccc2ccccc12 (some centres not stated) | 5 µM | > 20 µM | 5.6 µM | 9 µM | 7.2 µM | > 100 µM | > 100 µM | > 100 µM | 50 to 100 µM | > 20 µM | 6.4 µM | 9.5 µM
C[C@H](NP(=O)(OCC(CCn1cnc2c(=O)[nH]c(/N=C/N(C)C)nc21)COP(=O)(N[C@@H](C)C(=O)OCc1ccccc1)Oc1cccc2ccccc12)Oc1cccc2ccccc12)C(=O)OCc1ccccc1 (some centres not stated) | 19 µM | > 20 µM | 3.2 µM | 4 µM | 19 µM | > 100 µM | > 100 µM | > 100 µM | 50 to 100 µM | > 20 µM | 8.8 µM | 11.7 µM
C[C@H](NP(=O)(OCC(CO)OCn1cnc2c(=O)[nH]c(N)nc21)Oc1ccccc1)C(=O)OCc1ccccc1 (some centres not stated) | ≥ 81 µM | 7.9 µM | 17 µM | 20 µM | – | 0.6 µM | 3 µM | 3 µM | > 100 µM | 5 µM | 7.3 µM | 3.2 µM
CC(C)(NP(=O)(OCC(CCn1cnc2c(=O)[nH]c(N)nc21)COP(=O)(NC(C)(C)C(=O)OCc1ccccc1)Oc1ccccc1)Oc1ccccc1)C(=O)OCc1ccccc1 (configuration not stated) | > 100 µM | > 50 µM | 19 µM | 30 µM | 100 µM | > 100 µM | > 100 µM | > 100 µM | 50 to 100 µM | > 50 µM | 10.3 µM | 20.6 µM
CC(C)(NP(=O)(OCC(CO)CCn1cnc2c(=O)[nH]c(N)nc21)Oc1ccccc1)C(=O)OCc1ccccc1 (configuration not stated) | > 50 µM | > 50 µM | 68 µM | > 150 µM | 252 µM | 29 µM | 39 µM | 100 µM | 50 to 100 µM | > 50 µM | > 50 µM | > 50 µM
C[C@H](NP(=O)(OCC(COP(=O)(N[C@@H](C)C(=O)OCc1ccccc1)Oc1ccccc1)OCn1cnc2c(=O)[nH]c(N)nc21)Oc1ccccc1)C(=O)OCc1ccccc1 (some centres not stated) | > 100 µM | 44.7 µM | 30 µM | > 150 µM | 159 µM | 3 µM | 2.5 µM | 14.5 µM | > 100 µM | – | 23.3 µM | 21.3 µM
CC(C)(NP(=O)(OCC(CO)CCn1cnc2c(=O)[nH]c(N)nc21)Oc1cccc2ccccc12)C(=O)OCc1ccccc1 (configuration not stated) | > 100 µM | > 50 µM | 95 µM | 100 µM | – | 75 µM | 52 µM | > 100 µM | 50 to 100 µM | > 50 µM | 20.9 µM | > 50 µM
CC(C)(NP(=O)(OCC(COP(=O)(NC(C)(C)C(=O)OCc1ccccc1)Oc1cccc2ccccc12)OCn1cnc2c(=O)[nH]c(N)nc21)Oc1cccc2ccccc12)C(=O)OCc1ccccc1 (configuration not stated) | > 100 µM | ≥ 44.9 µM | > 150 µM | > 150 µM | > 20 µM | 0.3 µM | 0.9 µM | 1.6 µM | 50 to 100 µM | 50 µM | 13.6 µM | 7.2 µM
C[C@H](NP(=O)(OCC(CCn1cnc2c(=O)[nH]c(/N=C/N(C)C)nc21)COP(=O)(N[C@@H](C)C(=O)OCc1ccccc1)Oc1ccccc1)Oc1ccccc1)C(=O)OCc1ccccc1 (some centres not stated) | 47 µM | > 50 µM | 9 µM | 10 µM | 21 µM | > 100 µM | > 100 µM | > 100 µM | 50 to 100 µM | > 50 µM | 29.8 µM | 28.6 µM
COc1nc(N)nc2c1ncn2CCC(COP(=O)(N[C@@H](C)C(=O)OCC(C)(C)C)Oc1cccc2ccccc12)COP(=O)(N[C@@H](C)C(=O)OCC(C)(C)C)Oc1cccc2ccccc12 (some centres not stated) | 2.5 µM | 15 µM | 8.2 µM | 5 µM | 4.6 µM | > 100 µM | > 100 µM | > 100 µM | 20 to 100 µM | 20 µM | 4.3 µM | 7.7 µM
COC(=O)[C@H](C)NP(=O)(OCC(CO)CCn1cnc2c(OC)nc(N)nc21)Oc1cccc2ccccc12 (some centres not stated) | 37 µM | 32 µM | 16 µM | 10 µM | 15 µM | > 100 µM | > 100 µM | > 100 µM | 50 to 100 µM | 14 µM | 13 µM | 25 µM
C[C@H](NP(=O)(OCC(COP(=O)(N[C@@H](C)C(=O)OCc1ccccc1)Oc1cccc2ccccc12)SCn1cnc2c(=O)[nH]c(/N=C/N(C)C)nc21)Oc1cccc2ccccc12)C(=O)OCc1ccccc1 (some centres not stated) | 30 µM | > 50 µM | 9 µM | 4 µM | 17 µM | > 100 µM | > 100 µM | > 100 µM | 50 to 100 µM | > 50 µM | > 20 µM | > 20 µM
COc1nc(N)nc2c1ncn2CCC(CO)COP(=O)(N[C@@H](C)C(=O)OCC(C)(C)C)Oc1cccc2ccccc12 (some centres not stated) | 7.6 µM | 50 µM | 41 µM | 35 µM | 17 µM | 9 µM | 9 µM | 15 µM | 50 to 100 µM | 40 µM | 2 µM | 6.2 µM
COc1nc(N)nc2c1ncn2CCC(CO)COP(=O)(N[C@@H](C)C(=O)OCc1ccccc1)Oc1cccc2ccccc12 (some centres not stated) | 49 µM | > 50 µM | 23 µM | 12 µM | 27 µM | 38 µM | 20 µM | 20 µM | 50 to 100 µM | 50 µM | 17 µM | 23 µM
CC(C)(NP(=O)(OCC(COP(=O)(NC(C)(C)C(=O)OCc1ccccc1)Oc1ccccc1)OCn1cnc2c(=O)[nH]c(N)nc21)Oc1ccccc1)C(=O)OCc1ccccc1 (configuration not stated) | 82 µM | 50 µM | 10 µM | 13 µM | 47 µM | 1.5 µM | 2.5 µM | 1.5 µM | > 50 µM | 23.6 µM | 21.7 µM | 8.3 µM
C[C@H](NP(=O)(OCC(CCn1cnc2c(=O)[nH]c(N)nc21)COP(=O)(N[C@@H](C)C(=O)OCc1ccccc1)Oc1ccccc1)Oc1ccccc1)C(=O)OCc1ccccc1 (some centres not stated) | ≥ 100 µM | > 50 µM | 8 µM | 10 µM | 76 µM | > 100 µM | > 100 µM | > 100 µM | 50 to 100 µM | > 50 µM | 16.3 µM | 41.5 µM
C[C@H](NP(=O)(OCC(CCn1cnc2c(=O)[nH]c(N)nc21)COP(=O)(N[C@@H](C)C(=O)OCc1ccccc1)Oc1cccc2ccccc12)Oc1cccc2ccccc12)C(=O)OCc1ccccc1 (some centres not stated) | > 100 µM | > 50 µM | – | – | > 10 µM | > 100 µM | > 100 µM | > 100 µM | 50 to 100 µM | > 50 µM | 13.5 µM | > 50 µM
C[C@H](NP(=O)(OCC(COP(=O)(N[C@@H](C)C(=O)OCc1ccccc1)Oc1cccc2ccccc12)OCn1cnc2c(=O)[nH]c(N)nc21)Oc1cccc2ccccc12)C(=O)OCc1ccccc1 (some centres not stated) | > 100 µM | 27.4 µM | – | > 150 µM | – | 1.3 µM | 2.5 µM | 2.5 µM | 50 to 100 µM | 11.2 µM | 6.2 µM | 4.1 µM
